For assay [1], the target named is T1, Adenosine receptor A2a (Homo sapiens, UniProt P29274). Description: Displacement of [3H]2-[p-(2-carboxyethyl)phenyl-ethylamino]-5'-N-ethylcarboxamidoadenosine from human adenosine A2a receptor expressed in HEK293 cells. It is filed as cell-based.
Target sequence in this assay (P29274 whole entry): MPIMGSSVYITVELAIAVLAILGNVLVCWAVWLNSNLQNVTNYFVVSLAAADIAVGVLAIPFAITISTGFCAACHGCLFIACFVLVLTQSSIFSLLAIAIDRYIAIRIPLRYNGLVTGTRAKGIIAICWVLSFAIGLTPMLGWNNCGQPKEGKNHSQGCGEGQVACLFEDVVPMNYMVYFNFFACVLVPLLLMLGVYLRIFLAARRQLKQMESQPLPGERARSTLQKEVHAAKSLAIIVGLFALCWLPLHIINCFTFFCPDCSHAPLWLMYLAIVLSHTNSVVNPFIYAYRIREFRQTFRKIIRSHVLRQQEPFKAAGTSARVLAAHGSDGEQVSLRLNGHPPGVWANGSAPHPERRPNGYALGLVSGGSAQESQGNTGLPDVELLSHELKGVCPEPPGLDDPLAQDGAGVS
For another assay, the target named is T2, Adenosine receptor A3 (Homo sapiens, UniProt P0DMS8).
T2 sequence (P0DMS8 whole entry): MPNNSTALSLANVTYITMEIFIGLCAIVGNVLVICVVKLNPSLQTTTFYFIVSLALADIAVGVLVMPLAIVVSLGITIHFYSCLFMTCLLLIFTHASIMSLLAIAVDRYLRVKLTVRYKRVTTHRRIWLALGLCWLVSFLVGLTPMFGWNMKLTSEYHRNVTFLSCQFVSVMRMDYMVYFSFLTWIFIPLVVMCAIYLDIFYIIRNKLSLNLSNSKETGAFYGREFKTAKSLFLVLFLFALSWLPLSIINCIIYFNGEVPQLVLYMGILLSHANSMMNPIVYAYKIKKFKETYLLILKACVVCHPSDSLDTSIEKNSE
Briefly: Displacement of [125I]I-AB-MECA from human adenosine A3 receptor expressed in CHO cells. It is filed as cell-based. Background: Loss of bound radioactivity is the signal in a displacement assay; it reports binding, not function.

The target in assay [2] is T3, Adenosine receptor A1 (Homo sapiens) (UniProt P30542).
T3 sequence (whole entry): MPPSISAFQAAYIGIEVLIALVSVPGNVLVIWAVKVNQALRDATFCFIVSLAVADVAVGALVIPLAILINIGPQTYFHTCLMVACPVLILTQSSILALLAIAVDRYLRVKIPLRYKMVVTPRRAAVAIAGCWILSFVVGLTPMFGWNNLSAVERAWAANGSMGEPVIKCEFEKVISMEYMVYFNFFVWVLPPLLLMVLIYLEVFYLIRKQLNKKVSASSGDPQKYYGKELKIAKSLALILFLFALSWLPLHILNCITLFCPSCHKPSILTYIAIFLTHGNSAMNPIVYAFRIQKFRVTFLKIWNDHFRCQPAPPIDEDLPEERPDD
Briefly: Displacement of [3H]R-PIA from human adenosine A1 receptor expressed in CHO cells at 10 uM. It is filed as cell-based. A digest of the protocol: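 Single-point test at 10 μM on membranes of CHO cells stably expressing human A1 receptor, read as percent inhibition of [3H]R-PIA agonist binding. Nonspecific binding was defined with 10 μM NECA.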

The next assay addresses T4, Adenosine receptor A1 (Homo sapiens, UniProt P30542).
T4 sequence (P30542 whole entry): T3 sequence (whole entry)
Briefly: Displacement of [3H]R-PIA from human adenosine A1 receptor expressed in CHO cells. The assay is classed as cell-based.

For assay [3], the species on record is Homo sapiens. Briefly: Selectivity ratio of Ki for human adenosine A1 receptor to Ki for human adenosine A2A receptor.
The species named for assay [4] is Homo sapiens. Briefly: Selectivity ratio of Ki for human adenosine A3 receptor to Ki for human adenosine A2A receptor.
For assay [5], the target named is T1, Adenosine receptor A2a. Briefly: Agonist activity at human adenosine A2a receptor expressed in CHO cells assessed as stimulation of cAMP formation after 24 hrs. The assay is classed as functional, cell-based.
Target sequence in this assay (P29274 whole entry): as the sequence (P29274 whole entry) above
The target of assay [6] is T1, Adenosine receptor A2a. Description: Displacement of [3H]2-[p-(2-carboxyethyl)phenyl-ethylamino]-5'-N-ethylcarboxamidoadenosine from human adenosine A2a receptor expressed in HEK293 cells assessed as radioligand binding at 1 uM preincubated for 30 mins. It is filed as cell-based. A digest of the protocol: (§1)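 Membranes of HEK293 cells stably expressing human A2A receptor were preincubated with compound (1 μM, 30 min). Membranes were then washed by repeated centrifugation cycles. Residual specific binding was measured with agonist [3H]CGS21680 (10 nM) or antagonist [3H]7 (1.0 nM) and expressed as percent binding remaining.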
Target sequence in this assay (P29274 whole entry): as the sequence (P29274 whole entry) above

Assay [7] has as its target T1, Adenosine receptor A2a. Description: Displacement of [3H]4-[2-[7-amino-2-(2-furyl)-1,2,4-triazolo[1,5-a][1,3,5]triazin-5-yl-amino]ethylphenol from human adenosine A2a receptor expressed in HEK293 cells assessed as radioligand binding at 1 uM preincubated for 30 mins. The assay is classed as cell-based. A digest of the protocol: as §1
Target sequence in this assay (P29274 whole entry): as the sequence (P29274 whole entry) above
For assay [8], the target named is T1, Adenosine receptor A2a. Briefly: Displacement of [3H]4-[2-[7-amino-2-(2-furyl)-1,2,4-triazolo[1,5-a][1,3,5]triazin-5-yl-amino]ethylphenol from wild type human adenosine A2a receptor expressed in COS-7 cells assessed as radioligand Kd compound preincubated for 30 mins.
Target sequence in this assay (P29274 whole entry): as the sequence (P29274 whole entry) above
Assay [9] concerns the target T1, Adenosine receptor A2a. Description: Displacement of [3H]4-[2-[7-amino-2-(2-furyl)-1,2,4-triazolo[1,5-a][1,3,5]triazin-5-yl-amino]ethylphenol from human adenosine A2a receptor K150A mutant expressed in COS-7 cells assessed as radioligand Bmax per mg of protein compound preincubated for 30 mins.
Target sequence in this assay (P29274 whole entry, looked up): as the sequence (P29274 whole entry) above
Assay [10] concerns the target T1, Adenosine receptor A2a. Briefly: Displacement of [3H]4-[2-[7-amino-2-(2-furyl)-1,2,4-triazolo[1,5-a][1,3,5]triazin-5-yl-amino]ethylphenol from human adenosine A2a receptor K153A mutant expressed in COS-7 cells assessed as radioligand Bmax per mg of protein compound preincubated for 30 mins.
Target sequence in this assay (P29274 whole entry, looked up): as the sequence (P29274 whole entry) above

pEC50, pKd, pKi: −log10 of the molar value.

Regarding `CCNC(=O)[C@H]1O[C@@H](n2cnc3c(N)nc(NCCc4ccc(CCC(=O)Nc5ccc(OC(=O)CCCC[C@@H]6SC[C@@H]7NC(=O)N[C@@H]76)c([N+](=O)[O-])c5)cc4)nc32)[C@H](O)[C@@H]1O`, the pKi at Adenosine receptor A2a [1] is 5.48; on Adenosine receptor A3, 5.71. The compound also showed an inhibition in [2] of 37%.

Regarding `CCNC(=O)[C@H]1O[C@@H](n2cnc3c(N)nc(NCCc4ccc(CCC(=O)Nc5ccc(O)c([N+](=O)[O-])c5)cc4)nc32)[C@H](O)[C@@H]1O`, the pKi at Adenosine receptor A1 is 5.72; at Adenosine receptor A2a [1] it was 6.57; at Adenosine receptor A3, 6.77.

Consider `CCNC(=O)[C@H]1O[C@@H](n2cnc3c(N)nc(NCCc4ccc(CCC(=O)Nc5ccc(OC(=O)CCCCN=[N+]=[N-])c([N+](=O)[O-])c5)cc4)nc32)[C@H](O)[C@@H]1O`, for which the pKi at Adenosine receptor A2a [1] is 5.36; on Adenosine receptor A3, 5.74. This compound gave an inhibition in [2] of 30%.

As to `CCNC(=O)[C@H]1O[C@@H](n2cnc3c(N)nc(NCCc4ccc(CCC(=O)Nc5ccc(OC(C)=O)c([N+](=O)[O-])c5)cc4)nc32)[C@H](O)[C@@H]1O`, the results for the pKi on Adenosine receptor A1, at Adenosine receptor A2a [1] and at Adenosine receptor A3 were 6.30, 7.64 and 6.68, respectively. Besides, the results for the Ratio Ki in the assay listed under Homo sapiens [3] and in the assay listed under Homo sapiens [4] were 22 and 9, respectively. Further, on Adenosine receptor A2a [5], the pEC50 was 8.67. Further, the results for the Activity on Adenosine receptor A2a [6] and on Adenosine receptor A2a [7] were 19% and 11%, respectively. In addition, at Adenosine receptor A2a [8], the pKd is 8.65. Also, the Bmax at Adenosine receptor A2a [9] worked out at 0.2 pmol; at Adenosine receptor A2a [10], 1.65 pmol.

By pKi is commonly meant the negative decadic logarithm of the Ki, by convention in mol/L. Low readings indicate a large Ki, high ones a small Ki. As a reminder, the inhibition is the drop in the measured response relative to a control, in per cent. Low values mean a weak effect, high ones a strong effect. What is called pEC50 is the negative decadic logarithm of the EC50, by convention in mol/L. As usually defined, the pKd is the negative decadic logarithm of the Kd, by convention in mol/L.
